PMC6044994 (ACS Omega, 2018)
Converted amounts (≈) assume the structure as drawn. Like-named read-outs stand apart in the source and are kept apart here.

Columns and labels:
[1] = system: multidrug-resistant E. coli strains MRA11, MRC17, MRAE33; assay: Synergistic study with CIP, checkerboard method; assay type: cell-based, Escherichia coli; settings: for MIC: Escherichia coli
[2] = system: human red blood cells (hRBCs); assay: Hemolytic assay; assay type: cell-based
Method in brief: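 Erythrocytes from healthy donors (EDTA) pelleted at 2000 rpm for 10 min at 20 °C and washed three times in PBS. Made to a 10% suspension, diluted 1:10, then mixed 1:1 with test compound in PBS (gradient 1000–7.8 μg/mL). Incubated 1 h at 37 °C and centrifuged; supernatant A450 used to calculate % hemolysis.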

S. pneumoniae [3] = assay: CFU count of bacterial cells post treatment; assay type: cell-based, Streptococcus pneumoniae; settings: treated bacterial cells
E. coli [4] = assay: CFU count of bacterial cells post treatment; assay type: cell-based, Escherichia coli; settings: treated bacterial cells
[5] = system: multidrug-resistant E. coli strains; assay type: cell-based, Escherichia coli; settings: for inhibition at 1024 µg/mL: Escherichia coli
G. mellonella larvae [6] = assay: In vivo toxicity, larval viability; set-up: species or system Galleria mellonella; settings: up to 2.5 mg/mL
E. coli biofilm [7] = assay: Anti-biofilm activity by XTT reduction assay; assay type: cell-based; settings: Escherichia coli, read-out: inhibition of biofilm formation (XTT)
Method in brief: (§1)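 Biofilm grown in tryptic soy broth from 5 × 10^5 CFU/mL inocula with 2-fold serial dilutions of test compound (7.812–1000 μg/mL), 37 °C for 24 h, static. Nonadherent cells removed by PBS wash.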

G. mellonella larvae [8] = assay: In vivo toxicity, hemocyte density of larvae; set-up: species or system Galleria mellonella; settings: 2.5 mg/mL, 24 h
Method in brief: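 Three larvae injected with 20 μL of test compound at 1.25 or 2.5 mg/mL and kept 24 h at 30 °C in the dark. Hemolymph collected from the anterior end and diluted 1 in 10 in cold PBS with 0.37% 2-mercaptoethanol. Hemocytes counted on a hemocytometer and density back-calculated.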

HEK293 cells = assay: Cytotoxicity by MTT assay; assay type: cell-based, human; settings: HEK293, up to 100 μg/mL concentration
[9] = Cytotoxicity by MTT assay; assay type: cell-based, human; settings: human, HEK293 cells
S. pneumoniae cells = assay: TEM analysis of cell morphology; assay type: cell-based, Streptococcus pneumoniae; settings: MIC concn, 1 h
Method in brief: (§2)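 Cells standardized to A600 ≈ 0.1 and exposed 1 h to test compound: E. coli at 62.5 or 125 μg/mL, S. pneumoniae at 125 μg/mL. Washed in PBS, fixed overnight in 2.5% glutaraldehyde (phosphate/MgCl2 buffer, pH 6.5). Postfixed 2 h in 2% OsO4, stained en bloc with 1% uranyl acetate, ethanol-dehydrated, Epon-embedded (60 °C, 48 h). Ultrathin sections imaged by TEM.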

S. pneumoniae biofilm [10] = assay: Anti-biofilm activity by crystal violet assay; assay type: cell-based; settings: Streptococcus pneumoniae, read-out: inhibition of biofilm formation (crystal violet)
S. pneumoniae (MTCC 655) = assay: In vitro antibacterial activity, broth dilution; assay type: cell-based; settings: Streptococcus pneumoniae, MTCC655
E. coli (ATCC 25922) = assay: In vitro antibacterial activity, broth dilution; assay type: cell-based; settings: Escherichia coli, ATCC25922
E. coli cells = assay: TEM analysis of cell morphology; assay type: cell-based, Escherichia coli; settings: MIC concn, 1 h
Method in brief: as §2

E. coli [11] = assay: Growth kinetic studies; assay type: cell-based, Escherichia coli; settings: for time at which growth was observed (lag phase): sub-MIC concentration
Method in brief: (§3)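 Fresh cultures grown 12 h at 37 °C, then about 2 × 10^6 cells/mL inoculated into 50 mL nutrient broth. […] Shaken at 37 °C, 160 rpm. Samples taken every 2 h from 0 to 22 h, with OD600 plotted against time.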

S. pneumoniae [12] = assay: Growth kinetic studies; assay type: cell-based, Streptococcus pneumoniae; settings: for time at which growth was observed: S. pneumoniae
Method in brief: as §3

S. pneumoniae biofilm [13] = assay: Anti-biofilm activity by XTT reduction assay; assay type: cell-based; settings: Streptococcus pneumoniae, read-out: inhibition of biofilm formation (XTT)
Method in brief: as §1

E. coli biofilm [14] = assay: Anti-biofilm activity by crystal violet assay; assay type: cell-based; settings: Escherichia coli, read-out: inhibition of biofilm formation (crystal violet)
[15] = read-out: MIC alone, E. coli MRA11
[16] = read-out: MIC alone, E. coli MRAE33
[17] = read-out: MIC alone, E. coli MRC17
[18] = E. coli MRA11, in combination with CIP
[19] = E. coli MRA11, test compound in combination with CIP
[20] = E. coli MRAE33, in combination with CIP
[21] = E. coli MRAE33, test compound in combination with CIP
[22] = E. coli MRC17, in combination with CIP
[23] = E. coli MRC17, test compound in combination with CIP
[24] = read-out: % inhibition of growth, E. coli MRA11, at 1024 μg/mL (MIC)
[25] = read-out: % inhibition of growth, E. coli MRAE33, at 1024 μg/mL (MIC)
[26] = read-out: % inhibition of growth, E. coli MRC17, at 1024 μg/mL (MIC)

SMILES	MIC [1, 15] [µg/mL]	MIC [1, 16] [µg/mL]	MIC [1, 17] [µg/mL]	cell lysis ([2]; 200 μg/mL) [%]	CFUs S. pneumoniae (S. pneumoniae [3])	CFUs E. coli (E. coli [4])	viability of the larvae (G. mellonella larvae [6])	hemocyte density of the larvae (G. mellonella larvae [8])	FICI [1, 18]	mode of interaction [1, 18]	MIC in combination [1, 19] [µg/mL]	FICI [1, 20]	mode of interaction [1, 20]	MIC in combination [1, 21] [µg/mL]	FICI [1, 22]	mode of interaction [1, 22]	MIC in combination [1, 23] [µg/mL]	cytotoxicity (HEK293 cells)	viability at 48 h, 50 μg/mL [9] [%]	viability at 48 h, 200 μg/mL [9] [%]	other results
O=C(O)c1cn(C2CC2)c2cc(N3CCNCC3)c(F)cc2c1=O [CIP, Ciprofloxacin, reference compound]	128	2	128	0.8	5.0 × 10^3	2.0 × 10^4															MIC in combination ([1]; E. coli MRA11, CIP in combination with 5e): 2 µg/mL; MIC in combination ([1]; E. coli MRA11, CIP in combination with 5u): 16 µg/mL; MIC in combination ([1]; E. coli MRAE33, CIP in combination with 5e): 2 µg/mL; MIC in combination ([1]; E. coli MRAE33, CIP in combination with 5u): 2 µg/mL; MIC in combination ([1]; E. coli MRC17, CIP in combination with 5e): 2 µg/mL; MIC in combination ([1]; E. coli MRC17, CIP in combination with 5u): 64 µg/mL; % inhibition of growth ([5]; multidrug-resistant E. coli strains, at a concentration lower than those of the compounds): ~100%
Cc1ccc(C(C)C)cc1OCc1cn(-c2ccc(C(=O)O)cc2)nn1 [Compound 5e, 4-(4-((5-Isopropyl-2-methylphenoxy)methyl)-1H-1,2,3-triazol-1-yl)benzoic Acid]	1020	1020	1020	9	7.8 × 10^3	2.5 × 10^4	not affected	not significantly affected	0.03	synergistic (Synergy and antagonism were defined by FICI ≤ 0.5 and >4, respectively)	16	1.02	indifferent (indifferent was defined by 1 < FICI ≤ 4)	16	0.03	synergistic (Synergy and antagonism were defined by FICI ≤ 0.5 and >4, respectively)	16	did not show significant cytotoxicity	> 75	> 50	inhibition at 125 µg/mL (E. coli biofilm [7]): 95.2%; effect on cell morphology (TEM) (S. pneumoniae cells): significantly damaged the cell wall; cell lysis ([2]; 600 μg/mL): 22%; inhibition at 250 µg/mL (S. pneumoniae biofilm [10]): 93.4%; MIC (S. pneumoniae (MTCC 655)): 125 µg/mL (≈ 356 µM); MIC (E. coli (ATCC 25922)): 62.5 µg/mL (≈ 178 µM); effect on cell morphology (TEM) (E. coli cells): significantly damaged the cell wall; time at which growth was observed (lag phase) (E. coli [11]; E. coli): approximately 6 h; growth of E. coli (E. coli [11]; MIC and 2MIC concentrations, up to 22 h of incubation): no significant growth; growth of S. pneumoniae (S. pneumoniae [12]; sub-MIC concentration (62.5 μg/mL)): effectively inhibited the growth; inhibition at 250 µg/mL (S. pneumoniae biofilm [13]): 92.3%; inhibition at 1024 µg/mL [5, 24]: > 95%; inhibition at 1024 µg/mL [5, 25]: 86%; inhibition at 1024 µg/mL [5, 26]: 79%; inhibition at 125 µg/mL (E. coli biofilm [14]): 94.3%
O=C(O)c1ccc(-n2cc(COC3=CC(=O)c4ccccc4C3=O)nn2)cc1 [Compound 5u, 4-(4-((1,4-Dioxo-1,4-dihydronaphthalen-2-yloxy)methyl)-1H-1,2,3-triazol-1-yl)benzoic Acid]	1020	1020	1020	9	6.0 × 10^3	2.7 × 10^4	not affected	not significantly affected	0.62	partially synergistic (Partially synergistic was denoted by 0.5 > FICI < 1)	512	1.02	indifferent (indifferent was defined by 1 < FICI ≤ 4)	16	1.50	indifferent (indifferent was defined by 1 < FICI ≤ 4)	1024	did not show significant cytotoxicity	> 75	> 50	inhibition at 250 µg/mL (E. coli biofilm [7]): 92.3%; effect on cell morphology (TEM) (S. pneumoniae cells): significantly damaged the cell wall; cell lysis ([2]; 600 μg/mL): 12%; inhibition at 250 µg/mL (S. pneumoniae biofilm [10]): 98.3%; MIC (S. pneumoniae (MTCC 655)): 125 µg/mL (≈ 333 µM); MIC (E. coli (ATCC 25922)): 125 µg/mL (≈ 333 µM); effect on cell morphology (TEM) (E. coli cells): significantly damaged the cell wall; time at which growth was observed (E. coli [11]; E. coli, MIC concentration): 9 h; time at which growth was observed (lag phase) (E. coli [11]; E. coli): 6 h; time at which growth was observed (S. pneumoniae [12]; MIC concentration): 9 h; time at which growth was observed (S. pneumoniae [12]; sub-MIC concentration): 8 h; inhibition at 250 µg/mL (S. pneumoniae biofilm [13]): 100%; inhibition at 1024 µg/mL [5, 24]: > 90%; inhibition at 1024 µg/mL [5, 25]: ~100%; inhibition at 1024 µg/mL [5, 26]: ~100%; inhibition at 250 µg/mL (E. coli biofilm [14]): 77.3%
